In PMC10864842 (Saudi Pharmaceutical Journal : SPJ, 2024):
Values joined by “and” are separate entries in the source; they are usually repeats but may differ in a detail not shown here. Equal values may be shown once. Read-outs that look alike come from different tables or passages of the source.

Tests used:
[1] = MTT assay on oral epithelial normal cells; format: cell-based
Procedure, shortened: (§1)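 Cells kept in DMEM with 10% (v/v) FBS and 1% (v/v) streptomycin/penicillin at 37 °C and 5% CO2. About 10^4 cells/ml were seeded and grown for 24 h. Test compounds in DMSO were added at 6.25, 12.5, 25, 50 and 100 µg/ml for 24 and 48 h. Medium was replaced with 5 mg/mL MTT for 3–4 h. Formazan was dissolved in acidified isopropanol and read at 630 nm. Viability is expressed as % of untreated cells.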

[2] = system: MDA-MB-231 breast cancer cells; assay: MTT assay on MDA-MB-231 cells; format: cell-based; conditions: Homo sapiens
Procedure, shortened: as §1

MDA-MB-231 cells [3] = assay: qRT-PCR relative gene expression of P53, BAX and BCL-2; format: cell-based; conditions: MDA-MB-231, 48 h
Procedure, shortened: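 RNA was extracted from cells after 48 h of treatment with test compound, and its purity was checked by nanodrop. P53, BAX and BCL-2 expression was normalised to β-actin as the housekeeping gene. Treated and untreated cells were compared by ANOVA.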

KSP ATPase [4] = target: T1, KSP ATPase (Homo sapiens, UniProt P52732); assay: Microtubule-activated KSP ATPase end-point assay; format: biochemical; conditions: read-out: KSP ATPase inhibition [%]
T1 sequence (P52732 1-1056): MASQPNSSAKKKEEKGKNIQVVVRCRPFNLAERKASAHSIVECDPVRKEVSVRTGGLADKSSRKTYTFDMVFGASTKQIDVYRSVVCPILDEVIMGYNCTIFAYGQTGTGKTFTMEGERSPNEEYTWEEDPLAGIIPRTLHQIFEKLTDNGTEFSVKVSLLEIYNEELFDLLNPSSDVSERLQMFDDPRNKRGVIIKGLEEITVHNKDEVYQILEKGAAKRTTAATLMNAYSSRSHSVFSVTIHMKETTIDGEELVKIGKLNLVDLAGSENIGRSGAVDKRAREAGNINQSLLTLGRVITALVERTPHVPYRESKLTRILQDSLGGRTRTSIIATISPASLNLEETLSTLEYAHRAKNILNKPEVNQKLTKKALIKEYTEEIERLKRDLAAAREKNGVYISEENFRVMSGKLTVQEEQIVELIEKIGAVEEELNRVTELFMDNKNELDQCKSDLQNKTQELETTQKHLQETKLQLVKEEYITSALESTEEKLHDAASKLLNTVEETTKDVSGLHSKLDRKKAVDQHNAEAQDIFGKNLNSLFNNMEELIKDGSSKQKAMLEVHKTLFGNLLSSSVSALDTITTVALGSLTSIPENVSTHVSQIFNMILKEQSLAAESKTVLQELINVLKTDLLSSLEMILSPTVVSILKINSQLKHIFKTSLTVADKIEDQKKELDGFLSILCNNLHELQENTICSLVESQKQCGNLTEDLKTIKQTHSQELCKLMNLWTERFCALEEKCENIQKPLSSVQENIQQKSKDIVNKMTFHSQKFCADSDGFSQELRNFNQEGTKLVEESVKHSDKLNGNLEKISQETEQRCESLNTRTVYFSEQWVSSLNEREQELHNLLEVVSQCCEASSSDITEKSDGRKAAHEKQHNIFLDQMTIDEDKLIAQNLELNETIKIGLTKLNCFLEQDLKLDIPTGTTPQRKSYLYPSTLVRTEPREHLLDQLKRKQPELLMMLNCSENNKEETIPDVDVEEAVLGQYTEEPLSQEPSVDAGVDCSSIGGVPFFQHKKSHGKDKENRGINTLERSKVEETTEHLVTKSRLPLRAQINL

MDA-MB-231 cells [5] = assay: Annexin V-FITC/PI flow cytometry; format: cell-based; conditions: MDA-MB-231, Annexin V-FITC & PI, post-treatment
Procedure, shortened: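 MDA-MB-231 cells were kept in DMEM with 10% FBS and 1% streptomycin/penicillin at 37 °C under 5% CO2. Cells were treated with the test compound for 48 h, with doxorubicin as the standard and untreated cells for comparison. Cells were then harvested, rinsed, suspended in PBS, stained with Annexin V-FITC/PI and held 20 min in the dark before flow cytometry. Early apoptosis was Annexin V+/PI−; late apoptosis was Annexin V+/PI+.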

MDA-MB-231 cells [6] = assay: DNA fragmentation by gel electrophoresis; format: cell-based; conditions: post-treatment
Procedure, shortened: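 MDA-MB-231 cells kept in DMEM with 10% FBS and 1% streptomycin/penicillin at 37 °C, 5% CO2. Genomic DNA was extracted with a commercial kit from cells before and after test compound treatment, and its quality was checked by nanodrop. DNA plus 1X loading dye was run on agarose gel, viewed under a UV transilluminator and imaged on a gel documentation system. Doxorubicin served as reference.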

KSP ATPase [7] = target: T1, KSP ATPase; assay: Microtubule-activated KSP ATPase kinetic assay; format: biochemical
MDA-MB-231 cells [8] = assay: Morphological study by inverted microscope; format: cell-based; conditions: 48 h
Procedure, shortened: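 MDA-MB-231 cells were grown in DMEM with 10% FBS and 1% streptomycin/penicillin at 37 °C, 5% CO2. They were treated with varying concentrations of test compound for 48 h and examined by inverted light microscopy. Phenotypic changes were scored as cell shrinkage, apoptotic body formation and membrane blebbing.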

PI3Kδ = PI3Kδ (Homo sapiens, UniProt O00329); assay: PI3Kδ inhibition assay; format: biochemical
Sequence of PI3Kδ (O00329 whole entry): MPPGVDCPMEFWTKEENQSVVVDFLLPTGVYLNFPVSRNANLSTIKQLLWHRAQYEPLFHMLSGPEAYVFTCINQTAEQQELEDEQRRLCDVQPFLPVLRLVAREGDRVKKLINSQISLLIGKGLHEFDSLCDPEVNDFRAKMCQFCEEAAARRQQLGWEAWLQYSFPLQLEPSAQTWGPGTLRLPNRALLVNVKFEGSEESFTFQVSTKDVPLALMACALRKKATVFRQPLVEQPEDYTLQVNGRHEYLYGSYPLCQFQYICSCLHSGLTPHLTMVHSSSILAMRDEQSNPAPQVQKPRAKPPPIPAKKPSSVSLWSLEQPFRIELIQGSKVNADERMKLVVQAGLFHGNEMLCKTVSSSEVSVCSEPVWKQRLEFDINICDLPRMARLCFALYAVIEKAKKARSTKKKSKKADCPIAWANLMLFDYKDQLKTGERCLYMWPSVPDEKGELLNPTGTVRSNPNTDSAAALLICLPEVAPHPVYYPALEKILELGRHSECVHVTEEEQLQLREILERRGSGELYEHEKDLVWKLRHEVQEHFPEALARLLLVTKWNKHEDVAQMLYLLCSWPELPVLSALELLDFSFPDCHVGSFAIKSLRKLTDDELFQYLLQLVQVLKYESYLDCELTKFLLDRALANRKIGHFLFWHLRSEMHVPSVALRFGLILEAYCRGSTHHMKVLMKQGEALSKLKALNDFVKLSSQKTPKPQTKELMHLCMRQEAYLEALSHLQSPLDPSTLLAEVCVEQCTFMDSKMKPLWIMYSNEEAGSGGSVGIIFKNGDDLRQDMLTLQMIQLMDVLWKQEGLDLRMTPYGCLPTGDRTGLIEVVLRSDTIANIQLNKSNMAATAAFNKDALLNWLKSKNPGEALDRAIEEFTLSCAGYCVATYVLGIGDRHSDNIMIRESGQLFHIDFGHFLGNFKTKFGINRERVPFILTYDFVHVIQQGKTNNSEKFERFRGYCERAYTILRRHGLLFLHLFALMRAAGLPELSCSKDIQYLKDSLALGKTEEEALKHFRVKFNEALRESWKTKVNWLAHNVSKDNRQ
Sequence of PI3Kδ (P27986 whole entry partner): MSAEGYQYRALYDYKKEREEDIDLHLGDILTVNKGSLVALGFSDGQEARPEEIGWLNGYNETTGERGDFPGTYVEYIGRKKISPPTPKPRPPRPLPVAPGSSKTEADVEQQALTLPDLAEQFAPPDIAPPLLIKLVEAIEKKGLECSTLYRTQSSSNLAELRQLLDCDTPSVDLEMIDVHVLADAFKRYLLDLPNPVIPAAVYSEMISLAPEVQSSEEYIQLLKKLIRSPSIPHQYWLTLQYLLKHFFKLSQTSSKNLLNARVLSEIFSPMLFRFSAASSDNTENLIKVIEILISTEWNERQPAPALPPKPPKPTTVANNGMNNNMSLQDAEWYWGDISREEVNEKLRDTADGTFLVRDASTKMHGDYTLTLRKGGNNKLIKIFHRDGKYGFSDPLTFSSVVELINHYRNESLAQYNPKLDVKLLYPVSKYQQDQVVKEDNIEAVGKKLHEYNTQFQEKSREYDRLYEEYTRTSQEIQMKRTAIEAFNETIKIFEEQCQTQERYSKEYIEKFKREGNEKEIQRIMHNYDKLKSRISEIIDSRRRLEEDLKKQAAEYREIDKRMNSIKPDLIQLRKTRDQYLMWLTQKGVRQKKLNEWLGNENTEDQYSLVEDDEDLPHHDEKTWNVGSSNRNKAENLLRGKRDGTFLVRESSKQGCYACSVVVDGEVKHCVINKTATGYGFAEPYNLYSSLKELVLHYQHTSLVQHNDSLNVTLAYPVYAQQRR

[9] = MDA-MB-231, 24 h, read-out: IC50 after 24 h (µM)
[10] = MDA-MB-231, 24 h, read-out: IC50 after 24 h in µg/mL
[11] = MDA-MB-231, 48 h, read-out: IC50 after 48 h (µM)
[12] = MDA-MB-231, 48 h, read-out: IC50 after 48 h in µg/mL

| SMILES | IC50 at 48 h [1] | IC50 [2, 9] | IC50 [2, 10] | IC50 [2, 11] | IC50 [2, 12] | Relative gene expression of BAX (MDA-MB-231 cells [3]) | Relative gene expression of BCL-2 (MDA-MB-231 cells [3]) | Relative gene expression of P53 (MDA-MB-231 cells [3]) | inhibition at 2 µM (KSP ATPase [4]) | Number of cells in the early and late apoptosis versus untreated cells (MDA-MB-231 cells [5]) | DNA fragmentation (MDA-MB-231 cells [6]) | IC50 (KSP ATPase [7]) | Morphological changes of treated cells (MDA-MB-231 cells [8]) | IC50 (PI3Kδ) |
| --- | --- | --- | --- | --- | --- | --- | --- | --- | --- | --- | --- | --- | --- | --- |
| O=c1c2cc(Cl)ccc2nc(S)n1-c1ccc(F)cc1 [Compound 1, 6-Chloro-3-(4-fluorophenyl)-2-mercaptoquinazolin-4(3H)-one] | 80 µg/mL and 261 µM | 44.3 µM | 13.6 ± 0.12 µg/mL | 23.6 µM | 7.23 ± 0.15 µg/mL |  |  |  |  |  |  |  |  |  |
| CCSc1nc2ccc(Cl)cc2c(=O)n1-c1ccc(F)cc1 [Compound 3a, 6-Chloro-2-(ethylthio)-3-(4-fluorophenyl)quinazolin-4(3H)-one] | 98.3 µg/mL and 294 µM | 28.5 µM | 9.54 ± 0.11 µg/mL | 14.5 µM | 4.86 ± 0.18 µg/mL | significant overexpression | downregulation | significant overexpression | 88.3 ± 3.86% | significant increase | internucleosomal fragmentation was noticed | 0.0887 ± 0.00316 µM | cell shrinkage, apoptotic bodies formation, and membrane blebbing | 0.0382 ± 0.00215 µM |
| CCOC(=O)CSc1nc2ccc(Cl)cc2c(=O)n1-c1ccc(F)cc1 [Compound 3c, Ethyl 2-((6-chloro-3-(4-fluorophenyl)-4-oxo-3,4-dihydroquinazolin-2-yl)thio)acetate] | 58.3 µg/mL and 148 µM | 56 µM | 22 ± 0.13 µg/mL | 17.8 µM | 7.01 ± 0.12 µg/mL |  |  |  |  |  |  |  |  |  |
| O=c1c2cc(Cl)ccc2nc(SCc2ccc(Cl)cc2)n1-c1ccc(F)cc1 [Compound 3d, 6-Chloro-2-((4-chlorobenzyl)thio)-3-(4-fluorophenyl)quinazolin-4(3H)-one] | 65.4 µg/mL and 152 µM | 21 µM | 9.05 ± 0.1 µg/mL | 15.3 µM | 6.59 ± 0.09 µg/mL |  |  |  |  |  |  |  |  |  |
| O=c1c2cc(Cl)ccc2nc(SCc2ccc(C(F)(F)F)cc2)n1-c1ccc(F)cc1 [Compound 3f, 6-Chloro-3-(4-fluorophenyl)-2-((4-(trifluoromethyl)benzyl)thio)quinazolin-4(3H)-one] | 67.8 µg/mL and 146 µM | 58.9 µM | 27.39 ± 0.1 µg/mL | 37 µM | 17.19 ± 0.12 µg/mL |  |  |  |  |  |  |  |  |  |
| O=c1c2cc(Cl)ccc2nc(SCc2cc(C(F)(F)F)cc(C(F)(F)F)c2)n1-c1ccc(F)cc1 [Compound 3g, 2-((3,5-Bis(trifluoromethyl)benzyl)thio)-6-chloro-3-(4-fluorophenyl)quinazolin-4(3H)-one] | 70.4 µg/mL and 132 µM | 50.5 µM | 26.92 ± 0.09 µg/mL | 38.1 µM | 20.3 ± 0.23 µg/mL |  |  |  | 90.5 ± 2.16% |  |  | 0.0774 µM |  | 0.0578 ± 0.00275 µM |
| O=c1c2cc(Cl)ccc2nc(SCc2ccc(Br)cc2F)n1-c1ccc(F)cc1 [Compound 3h, 2-((4-Bromo-2-fluorobenzyl)thio)-6-chloro-3-(4-fluorophenyl)quinazolin-4(3H)-one] | 51.4 µg/mL and 104 µM | 30.2 µM | 14.89 ± 0.11 µg/mL | 16.5 µM | 8.14 ± 0.13 µg/mL |  |  |  | 92.6 ± 2.35% |  |  | 0.0735 µM |  | 0.0538 ± 0.0031 µM |
| N#Cc1ccc(CSc2nc3ccc(Cl)cc3c(=O)n2-c2ccc(F)cc2)cc1 [Compound 3i, 4-(((6-Chloro-3-(4-fluorophenyl)-4-oxo-3,4-dihydroquinazolin-2-yl)thio)methyl)benzonitrile] | 86.5 µg/mL and 205 µM | 95.6 µM | 40.33 ± 0.11 µg/mL | 62.8 µM | 26.49 ± 0.13 µg/mL |  |  |  |  |  |  |  |  |  |
| O=c1c2cc(Cl)ccc2nc(SCc2ccc([N+](=O)[O-])cc2)n1-c1ccc(F)cc1 [Compound 3j, 6-Chloro-3-(4-fluorophenyl)-2-((4-nitrobenzyl)thio)quinazolin-4(3H)-one] | 78.3 µg/mL and 177 µM | 50.9 µM | 22.48 ± 0.12 µg/mL | 31.6 µM | 13.96 ± 0.12 µg/mL |  |  |  |  |  |  |  |  |  |
| O=C1c2ccccc2C(=O)N1CSc1nc2ccc(Cl)cc2c(=O)n1-c1ccc(F)cc1 [Compound 3k, 2-(((6-Chloro-3-(4-fluorophenyl)-4-oxo-3,4-dihydroquinazolin-2-yl)thio)methyl)isoindoline-1,3-dione] | 80.5 µg/mL and 173 µM | 38 µM | 17.71 ± 0.14 µg/mL | 18.4 µM | 8.57 ± 0.1 µg/mL |  |  |  |  |  |  |  |  |  |
| O=C(CSc1nc2ccc(Cl)cc2c(=O)n1-c1ccc(F)cc1)Nc1cccc2ccccc12 [Compound 3l, 2-((6-Chloro-3-(4-fluorophenyl)-4-oxo-3,4-dihydroquinazolin-2-yl)thio)-N-(naphthalen-1-yl)acetamide] | 79 µg/mL and 161 µM | 26.9 µM | 13.18 ± 0.13 µg/mL | 14.2 µM | 6.98 ± 0.12 µg/mL |  |  |  |  |  |  |  |  |  |
| COc1cccc2c1C(=O)c1c(O)c3c(c(O)c1C2=O)C[C@@](O)(C(=O)CO)C[C@@H]3O[C@H]1C[C@H](N)[C@H](O)[C@H](C)O1 [Doxorubicin, reference compound] | 40.5 µg/mL and 74.5 µM |  |  | 1.41 µM | 0.77 ± 0.14 µg/mL |  |  |  |  |  |  |  |  |  |
| Cc1ccc(C(=O)N(CCCN)[C@@H](c2nc3cc(Cl)ccc3c(=O)n2Cc2ccccc2)C(C)C)cc1 [Ispinesib, reference compound] |  |  |  |  |  |  |  |  | 95.5 ± 2.24% |  |  |  |  |  |
